From ChEMBL document CHEMBL1125929, “Octoclothepin enantiomers. A reinvestigation of their biochemical and pharmacological activity in relation to a new receptor-interaction model for dopamine D-2 receptor antagonists” (J Med Chem, 1991)

Legend:
Type in all cases: functional
Details in all cases: sc
Rattus norvegicus [1] = assay: Dose to antagonise, when given subcutaneously to 6-OH-DA-lesioned rats, using pergolide antagonism test.(in vivo)
Summary of the method: (§1)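 Unilateral 6-OHDA-lesioned rats, tested 2–9 months after lesioning once stable contralateral circling was seen. Agonist was pergolide (0.05 μmol/kg sc) or SK&F 38393 (4.3 μmol/kg sc), given 2 h after the test compound. Inhibition was calculated as percent of each rat's own control circling response. Four to eight rats per dose.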

Rattus norvegicus [2] = assay: Dose to antagonise, when given subcutaneously to rats (in vivo) using catalepsy test, maximum effect 1-6h.
Summary of the method: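 Male Wistar rats (170–270 g) were scored hourly 1–6 h after dosing on a vertical wire grid. Catalepsy counted as present after at least 15-s immobility. The maximum effect over 1–6 h was taken. Eight to twelve animals per dose.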

Rattus norvegicus [3] = assay: Dose to antagonise, when given subcutaneously to 6-OH-DA-lesioned rats, using SK & F 38393 antagonism test.(in vivo); summary of the method: as §1
Mus musculus = assay: Dose to antagonise, when given subcutaneously to mice (in vivo) using methyl phenidate antagonism test
Summary of the method: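 Male NMRI mice (18–25 g) got test compound sc 2 h before methyl phenidate (222 μmol/kg sc). Mice were placed in pairs on corrugated cardboard in gnawing cages. Gnawing was judged 1 h later by inspecting the cardboard. Six to nine pairs per dose.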

Rattus norvegicus [4] = assay: Dose to antagonise, when given subcutaneously to rats (in vivo) using inhibition of locomotor motility test
Summary of the method: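 Locomotor activity of male Wistar rats was measured in photocell cages 2 h after test compound or saline. Four to eight animals per dose.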

Rattus norvegicus [5] = assay: Dose to antagonise, when given subcutaneously to rats (in vivo) using quipazine antagonism test.
Summary of the method: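 Rats got test compound 2 h before quipazine (15 μmol/kg sc). Each rat was observed singly in a perspex box, and head twitches were counted 30–40 min after quipazine. Inhibition was expressed as percent of a parallel control group. Four to eight rats per dose.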

Rattus norvegicus [6] = assay: Dose to antagonise, when given subcutaneously to rats (in vivo) using flexor reflex St 587 antagonism test.

Structure (SMILES) | ED50 (Rattus norvegicus [1]) [µmol/kg] | ED50 (Rattus norvegicus [2]) [µmol/kg] | ED50 (Rattus norvegicus [3]) [µmol/kg] | ED50 (Mus musculus) [µmol/kg] | ED50 (Rattus norvegicus [4]) [µmol/kg] | ED50 (Rattus norvegicus [5]) [µmol/kg] | ED50 (Rattus norvegicus [6]) [µmol/kg]
CN1CCN(C2Cc3ccccc3Sc3ccc(Cl)cc32)CC1 (stereo unspecified) [CLOROTEPINE] | 0.033 | 1.3 | 0.25 | 0.19 | 0.18 | 0.019 | 0.064
CN1CCN([C@@H]2Cc3ccccc3Sc3ccc(Cl)cc32)CC1 | 0.31 | 24 | 1.9 | 3.8 | 0.46 | 0.012 | 0.095
CN1CCN([C@H]2Cc3ccccc3Sc3ccc(Cl)cc32)CC1 | 0.017 | 0.65 | 0.85 | 0.2 | 0.12 | 0.02 | 0.26
